Sampled rows, rich in hits. Any-hit rate of the full collection: about 2.8%.
NPY Y1 blocker = NPY-Y1 receptor antagonists, primary screen, cell-based | Neuropeptide Y receptor type 1 (Homo sapiens), P25929 | HEK293-CNG Y1 cells, membrane potential fluorescence; NPY at EC95, then isoproterenol | inhibition, % at 3.6 µM | 1% of 200,000 active | AID 1040, 2008;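 active = inhibition above the campaign mean inhibition of all tested compounds plus 3 SD, cut at about 20% in these data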;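 also: 0% = DMSO wells given NPY plus isoproterenol and 100% = isoproterenol alone without NPY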
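material = HEK293 cells with Y1 receptor plus CNG channel | also added = NPY 25 nM then isoproterenol 1 µM plus Ro 20-1724 25 µM | schedule = dye 3 h, compound 60 min room temperature, stimulation 45 min | measured by = membrane potential fluorescence | benchmarks = high control isoproterenol alone, low control NPY with isoproterenol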
NPY-Y1 PAM-ag = NPY-Y1 receptor potentiators or agonists, primary screen, cell-based. 0.37% of 220,000 active. AID 1304, 2008. NPY-Y1 expressing cells, potentiator/agonist activation. activation, % at 3.6 µM; in the data active = activation above about 33%, passing the limit was not always enough;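 also: cells stimulated with NPY at EC10 then isoproterenol at EC100; 0% = low agonist plus stimulus and 100% = saturating agonist plus stimulus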
PGE2 EP2 inh = human EP2 receptor antagonists, primary screen, TR-FRET cAMP, C6 glioma cells. Prostaglandin E2 receptor EP2 subtype (Homo sapiens), P43116. 0.52% of 260,000 active. C6 glioma cells expressing human EP2; cells stimulated with saturating PGE2. inhibition, % at 25 µM;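 active = percent inhibition above 40 after rounding to a whole number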;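 also: rat C6 glioma host cells with rolipram phosphodiesterase inhibitor present; the protocol text gives 20 µM as final concentration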
NPY-Y2 PAM-ag = NPY-Y2 potentiators or agonists, primary screen, cell-based. cells expressing NPY-Y2, potentiator/agonist read-out. activation, % at 3.6 µM. 0.45% of 220,000 active. AID 1359, 2008; in the data active = activation above about 27%;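 also: cells stimulated with NPY near EC25 plus isoproterenol at EC100; 0% = vehicle plus submaximal agonist and 100% = vehicle plus saturating agonist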
Target sequence (P49146 whole entry, looked up): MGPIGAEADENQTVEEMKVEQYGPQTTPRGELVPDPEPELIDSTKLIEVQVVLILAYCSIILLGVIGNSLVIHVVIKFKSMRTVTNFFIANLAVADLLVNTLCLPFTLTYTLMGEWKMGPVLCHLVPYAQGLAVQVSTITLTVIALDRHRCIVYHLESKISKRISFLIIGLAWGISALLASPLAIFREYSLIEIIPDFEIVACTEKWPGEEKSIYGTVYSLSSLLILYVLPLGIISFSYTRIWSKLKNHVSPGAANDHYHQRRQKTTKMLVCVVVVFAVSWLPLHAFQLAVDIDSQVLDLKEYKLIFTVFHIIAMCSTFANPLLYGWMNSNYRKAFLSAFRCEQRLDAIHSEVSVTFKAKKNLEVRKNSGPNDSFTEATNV
EP2 mod = EP2 receptor modulators, cAMP readout, primary screen, cell-based, HTRF cAMP, PGE2 stimulation. Prostaglandin E2 receptor EP2 subtype (Homo sapiens), P43116. EP2-expressing cells, cAMP HTRF FRET, PGE2 co-stimulation. induction, % at 25 µM. 0.83% of 260,000 active;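 active = compounds whose cAMP rise, as percent of the full-agonist control response, exceeds 60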;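 also: rat C6 glioma line stably carrying human EP2 under a CMV promoter; the protocol text gives 20 µM as final concentration; 100% = response of wells given 1 µM PGE2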
NPY-Y2 antag = NPY-Y2 receptor antagonists, primary screen, cell-based; Neuropeptide Y receptor type 2 (Homo sapiens), P49146; NPY-Y2 expressing cells, antagonist mode; inhibition, % at 2.7 µM; 0.99% of 140,000 active; AID 793, 2007; in the data active = inhibition above about 17%;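 also: 0% = vehicle with agonist challenge and 100% = reference antagonist with challenge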
An asterisk follows results filed as active; . = no result shown.

SMILES	NPY Y1 blocker	NPY-Y1 PAM-ag	PGE2 EP2 inh	NPY-Y2 PAM-ag	EP2 mod	NPY-Y2 antag
CCOC(=O)CSc1nc2ccc(Nc3nc(N4CCOCC4)nc(N4CCOCC4)n3)cc2s1	-1	-20	72*	5	-34	3
NC(N)=N/N=C/c1ccc(OCc2ccccc2Cl)cc1	14	-59	96*	-40	33	7
CCc1nc(NCc2ccccc2)c(C#N)c2c1CCCC2	6	0	2	-7	64*	7
OCc1nnc2n1CCN(Cc1ccccc1N1CCCC1)C2	.	.	6	.	-4	.
S=c1nc[nH]c2c1[nH]c1ccc(Cl)cc12	.	8	10	-11	61*	.
COC(=O)C(C)N(C(=O)c1ccc(Cl)cc1)c1c(C)cccc1C (configuration not stated)	9	-15	5	-5	33	7
Brc1ccc(-c2csc(N3CCOCC3)n2)cc1	0	13	5	7	-11	.
FC(F)(F)c1ccccc1CN1CCN(C2CCCCCC2)CC1	23*	-7	6	-8	-6	22*
O=C(NCC1CCN(c2ccc(S(=O)(=O)N3CCOCC3)cc2)CC1)C1CCCCC1	.	.	6	.	-31	.
COc1cccc(N2CCN(c3ncnc4c3[nH]c3ccccc34)CC2C)c1 (configuration not stated)	6	28	35	2	-38	11
Cc1ccc(S(=O)(=O)N2c3cc(C)ccc3OCC2C(C)(C)C)cc1 (configuration not stated)	2	-29	15	-4	62*	6
N#[N+]c1ccc(Nc2ccccc2)cc1	.	.	43*	.	28	.
CN(C)c1nc(SCc2ccc(Cl)cc2)nc2c1CCCC2	4	-17	3	-6	62*	6
CCOC(=O)CSc1nc2c(sc(=S)n2-c2ccc(OCC)cc2)c(=O)[nH]1	5	6	14	-22	55	.
O=C1c2cccc3c([N+](=O)[O-])ccc(c23)C(=O)N1c1ccccn1	18	-31	19	-17	-42	11
COc1ccc(-c2oc3ncnc(NCCCN4CCOCC4)c3c2-c2ccc(OC)cc2)cc1	16	-93	6	-5	61*	17
C=CCc1ccccc1OCC(O)CN1CCN(c2ccccc2F)CC1 (configuration not stated)	-12	95*	11	87*	-2	5
CC(C)NCC(O)COc1ccc(CCOCC2CC2)cc1 (configuration not stated)	-12	96*	15	92*	3	1
O=C1C(N2CCOCC2)=C(n2nnc3ccccc32)C(=O)c2ccccc21	0	-17	40*	-7	-3	-3
O=c1[nH]c2cc3c(cc2cc1C(c1nnnn1C1CCCCC1)N1CCCC1)OCCO3 (configuration not stated)	.	.	10	.	16	.
C[C@H](NC(=O)c1nc[nH]c1C(=O)N[C@@H](Cc1ccccc1)C(=O)OC(C)(C)C)c1ccccc1	-3	5	9	7	64*	.
O=C(O)CNC(=O)[C@H]1NC(C(F)(F)F)(C(F)(F)F)OC1(C(F)(F)F)C(F)(F)F	.	.	42*	.	25	.
N#Cc1nc(COc2ccccc2)oc1N1CCN(Cc2ccccc2)CC1	21*	-24	15	-15	-6	28*
Cn1cnnc1SCc1ccccc1Br	-3	108*	17	80*	-2	-1
Cc1cc(CN(C)C(=O)c2cc(COc3ccc(F)cc3Cl)on2)n[nH]1	-5	-11	17	-12	-100	.
SMILES	NPY Y1 blocker	NPY-Y1 PAM-ag	PGE2 EP2 inh	NPY-Y2 PAM-ag	EP2 mod	NPY-Y2 antag
COc1cc(C)c(CNC(=O)c2ccnn2C(C)C)cc1C(C)C	.	.	7	.	-17	.
CCCNCC(O)COc1ccccc1C(=O)CCc1ccccc1 (configuration not stated)	-7	99*	21	87*	-24	8
CS(=O)(=O)N1CCN(c2ccccc2NC(=O)Cc2ccccc2)CC1	7	-22	12	-3	24	9
CCC(c1nnnn1C(C)(C)C)N(Cc1ccc(OC)cc1)Cc1cc2cc(C)ccc2[nH]c1=O (configuration not stated)	.	.	14	.	58	.
CC(C)COP(=O)(OCC(C)C)C(Nc1ccccc1)c1ccc(F)cc1 (configuration not stated)	31*	-12	2	1	44	23*
Cc1cc(C)c2[nH]c(=O)c(CN(C(=O)c3ccco3)C3CCCC3)cc2c1	.	.	11	.	-40	.
CN(C(=O)c1cccc(NC(=O)C2Oc3ccccc3O2)c1)C1CCCCC1	.	.	3	.	-46	.
Cc1cc(-c2ccc(Cl)cc2)c(C#N)c(N)n1	3	5	51*	6	14	4
O=C(O)c1ccc(/C=C/c2nc(O)c([N+](=O)[O-])c(=O)[nH]2)cc1	.	.	11	.	-14	.
COc1ccccc1Nc1nc(N)nc(CN2CCC(C)CC2)n1	-4	-7	2	-10	4	.
CCOC(=O)c1sc(N2C(=O)C(=O)/C(=C(\O)c3ccc(OC)cc3C)C2c2cccnc2)nc1C (configuration not stated)	.	.	54*	.	4	.
CCC(=O)N(CCC(c1ccccc1)c1ccco1)Cc1cccs1 (configuration not stated)	27*	-12	8	-5	46	22*
CC(C)C1Cc2c(C#N)c(N)sc(=S)c2CO1 (configuration not stated)	-8	6	59*	-4	-23	2
CCn1c(/C=C/N(C)c2ccccc2)[n+](CC)c2ccc(Cl)cc21	26*	-25	10	-3	-11	31*
Cc1ccc2nc(NC(=O)CN(C)S(=O)(=O)c3ccc(Br)s3)sc2c1	-2	-6	14	6	-50	2
O=C(Cc1cccs1)N(Cc1ccco1)C1(C(=O)NC2CCCC2)CCCCC1	61*	-3	10	-5	42	26*
CCOC(=O)c1nnn(-c2nonc2-n2cccc2)c1CN1CCCCC1	-4	-2	11	-15	63*	5
CCN(CC)S(=O)(=O)c1cccc(-c2nnc(SCCOc3ccccc3C)o2)c1	20*	-38	11	-13	28	26*
OCc1cc(C(O)CNCCCCCCOCCCCc2ccccc2)ccc1O (configuration not stated)	-11	78*	17	86*	69*	.
COc1ccccc1N1CCN(C(=O)CSc2nnc3n2C(C)(C)Cc2ccccc2-3)CC1	-11	96*	5	75*	-27	1
NC(=O)c1c(NC(=O)CSc2nnc(-c3ccco3)n2-c2ccccc2)sc2c1CCC2	-2	32	12	16	-21	2
CCn1cc(C(=O)NC(C)C23CC4CC(CC(C4)C2)C3)cn1 (configuration not stated)	4	12	4	1	1	3
CC(=O)c1cc2c(cc1NS(=O)(=O)c1ccccc1)OCO2	2	-14	4	-10	20	3

Screens from PubChem BioAssay.
